Measurements taken from ChEMBL document CHEMBL3286102, “Benzofuran derivatives as anticancer inhibitors of mTOR signaling” (Eur J Med Chem, 2014).
Calls of active or inactive are those of the source. The rule behind the calls is not given here.

Assays:
SQ20B = test: Cytotoxicity against human SQ20B cells after 72 hrs by MTT assay; type: functional, cell-based
Summary of the method: (§1)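 Monolayer culture in RPMI with 10% fetal calf serum, 2 mM glutamine, penicillin/streptomycin, 37 °C, humidified 5% CO2, checked for Mycoplasma. Cells seeded at 2 × 10³/well; after drug exposure, 0.4 mg/ml MTT for 4 h at 37 °C. Formazan dissolved in DMSO, absorbance read at 560 nm. Untreated cells served as positive control, drug medium without cells as negative control.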

HOP-62 = test: Cytotoxicity against human HOP62 cells after 72 hrs by MTT assay; type: functional, cell-based; summary of the method: as §1
COLO 205 = test: Cytotoxicity against human COLO205 cells after 72 hrs by MTT assay; type: functional, cell-based; summary of the method: as §1
mTORC1 (Homo sapiens) [1] = target: T1, mTORC1 (Homo sapiens) (UniProt P42345+Q8N122+Q9BVC4); test: Inhibition of mTORC1 in human SK-HEP1 cells assessed as reduction of S6 phosphorylation at 0.1 to 8 uM after 24 hrs by Western blotting; type: cell-based
Summary of the method: (§2)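 Membranes were blocked in 5% milk/0.05% Tween 20-PBS and probed overnight with primary antibody against p-S6, p-4EBP1 or p-Akt (S473). Detection used HRP secondary antibody and enhanced chemiluminescence.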

mTORC1 (Homo sapiens) [2] = target: T1, mTORC1 (Homo sapiens); test: Inhibition of mTORC1 in human COLO205 cells assessed as AKT phosphorylation at Ser473 at 0.1 to 8 uM after 24 hrs by Western blotting; type: cell-based; conditions: COLO 205; summary of the method: as §2
mTORC1 (Homo sapiens) [3] = target: T1, mTORC1 (Homo sapiens); test: Inhibition of mTORC1 in human SK-HEP1 cells assessed as AKT phosphorylation at Ser473 at 0.1 to 8 uM after 24 hrs by Western blotting; type: cell-based; summary of the method: as §2
mTORC1 (Homo sapiens) [4] = target: T1, mTORC1 (Homo sapiens); test: Inhibition of mTORC1 in human SK-HEP1 cells assessed as reduction of 4-EBP1 phosphorylation at 0.1 to 8 uM after 24 hrs by Western blotting; type: cell-based; summary of the method: as §2
mTORC1 (Homo sapiens) [5] = target: T1, mTORC1 (Homo sapiens); test: Inhibition of mTORC1 in human COLO205 cells assessed as reduction of 4-EBP1 phosphorylation at 0.1 to 8 uM after 24 hrs by Western blotting; type: cell-based; conditions: COLO 205; summary of the method: as §2
mTORC1 (Homo sapiens) [6] = target: T1, mTORC1 (Homo sapiens); test: Inhibition of mTORC1 in human COLO205 cells assessed as reduction of S6 phosphorylation at 0.1 to 8 uM after 24 hrs by Western blotting; type: cell-based; conditions: COLO 205; summary of the method: as §2

T1 sequence (Q8N122 whole entry, looked up, other chains not shown): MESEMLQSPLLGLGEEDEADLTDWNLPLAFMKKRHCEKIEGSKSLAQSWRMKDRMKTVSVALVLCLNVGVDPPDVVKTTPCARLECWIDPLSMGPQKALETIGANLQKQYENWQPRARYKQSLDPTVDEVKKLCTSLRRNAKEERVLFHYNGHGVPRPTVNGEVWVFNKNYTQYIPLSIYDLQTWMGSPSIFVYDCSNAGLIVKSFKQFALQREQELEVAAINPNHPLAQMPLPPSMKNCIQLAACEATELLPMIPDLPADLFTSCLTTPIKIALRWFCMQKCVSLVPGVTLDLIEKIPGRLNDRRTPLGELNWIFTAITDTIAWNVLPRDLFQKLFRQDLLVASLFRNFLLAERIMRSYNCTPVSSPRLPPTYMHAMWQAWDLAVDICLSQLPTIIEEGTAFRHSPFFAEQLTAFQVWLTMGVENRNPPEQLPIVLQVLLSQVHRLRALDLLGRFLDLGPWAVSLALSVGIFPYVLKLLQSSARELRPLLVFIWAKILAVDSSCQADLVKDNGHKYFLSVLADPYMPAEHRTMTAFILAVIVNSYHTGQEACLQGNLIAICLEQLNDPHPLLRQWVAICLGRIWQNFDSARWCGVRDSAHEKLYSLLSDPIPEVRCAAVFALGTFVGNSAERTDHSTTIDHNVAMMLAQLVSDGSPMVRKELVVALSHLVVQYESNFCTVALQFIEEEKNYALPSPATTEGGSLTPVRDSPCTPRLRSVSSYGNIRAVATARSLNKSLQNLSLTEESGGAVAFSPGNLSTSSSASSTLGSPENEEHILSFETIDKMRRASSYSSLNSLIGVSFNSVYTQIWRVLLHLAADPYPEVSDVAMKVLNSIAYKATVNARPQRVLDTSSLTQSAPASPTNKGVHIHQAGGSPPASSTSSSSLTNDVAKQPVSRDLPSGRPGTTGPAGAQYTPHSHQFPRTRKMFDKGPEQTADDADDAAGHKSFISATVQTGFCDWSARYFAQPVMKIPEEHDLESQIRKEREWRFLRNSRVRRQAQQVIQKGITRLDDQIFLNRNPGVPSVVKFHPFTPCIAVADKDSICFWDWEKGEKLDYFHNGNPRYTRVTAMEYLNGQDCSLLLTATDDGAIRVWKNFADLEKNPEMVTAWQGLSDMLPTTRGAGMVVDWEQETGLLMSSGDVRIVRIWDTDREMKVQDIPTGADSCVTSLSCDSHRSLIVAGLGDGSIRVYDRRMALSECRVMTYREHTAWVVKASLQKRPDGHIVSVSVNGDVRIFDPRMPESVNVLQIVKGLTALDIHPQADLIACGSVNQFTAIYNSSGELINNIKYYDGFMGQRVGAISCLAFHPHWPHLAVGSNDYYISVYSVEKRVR
T1 sequence (Q9BVC4 whole entry, looked up, other chains not shown): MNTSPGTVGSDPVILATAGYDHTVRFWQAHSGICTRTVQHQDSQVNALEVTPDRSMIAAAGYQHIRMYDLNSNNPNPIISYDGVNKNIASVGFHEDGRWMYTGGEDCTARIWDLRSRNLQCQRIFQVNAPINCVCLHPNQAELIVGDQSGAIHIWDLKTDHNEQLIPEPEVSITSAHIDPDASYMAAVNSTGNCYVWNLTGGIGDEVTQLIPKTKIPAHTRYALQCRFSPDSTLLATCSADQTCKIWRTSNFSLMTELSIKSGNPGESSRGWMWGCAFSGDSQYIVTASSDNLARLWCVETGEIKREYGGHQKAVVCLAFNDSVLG

For `Oc1ccc2oc(-c3ccco3)cc2c1CN1CCC(N2CCCCC2)CC1`, the IC50 (SQ20B) was 4000 nM.

`c1ccc(-c2cc3c(CN4CCC(N5CCCCC5)CC4)cccc3o2)cc1` showed an IC50 (SQ20B) of 7500 nM.

`COc1ccc(-c2cc3c(CN4CCC(N5CCCCC5)CC4)c(O)ccc3o2)cc1` was tested, and the IC50 (SQ20B) was 850 nM.

Molecule `O=S(=O)(Oc1ccc2oc(-c3ccccc3)cc2c1CN1CCC(N2CCCCC2)CC1)C(F)(F)F` has an IC50 (SQ20B) of 2800 nM.

`Oc1ccc2oc(-c3cccs3)cc2c1CN1CCC(N2CCCCC2)CC1` was tested, and the IC50 (SQ20B) was 2700 nM.

With `Oc1ccc2oc(-c3ccccc3)nc2c1CN1CCC(N2CCCCC2)CC1` the IC50 (SQ20B) was 6500 nM.

`COc1ccc(-c2cc3c(CN4CCC(N5CCCCC5)CC4)c(O)ccc3o2)c(OC)c1` was tested, and the IC50 (SQ20B) was 1100 nM.

Molecule `COc1ccc(-c2cc3c(CN4CCC(N(C)C)CC4)c(O)ccc3o2)cc1` has an IC50 (SQ20B) of 1200 nM.

In the case of `Cn1c(-c2ccccc2)cc2c(CN3CCC(N4CCCCC4)CC3)c(O)ccc21`, the IC50 (SQ20B) is reported as 19000 nM.

`Oc1ccc2oc(-c3cccc(Cl)c3)cc2c1CN1CCC(N2CCCCC2)CC1` showed an IC50 (SQ20B) of 920 nM.

With `Oc1ccc2oc(-c3ccccc3OCc3ccccc3)cc2c1CN1CCC(N2CCCCC2)CC1` the IC50 (SQ20B) was 380 nM, the Activity (HOP-62) was “Active” and the Activity (COLO 205) was “Active”.

In the case of `Oc1ccc2oc(-c3ccccc3)cc2c1CN1CCC(N2CCCCC2)CC1`, the IC50 (SQ20B) is reported as 1400 nM, the Activity (HOP-62) is reported as “Active” and the Activity (COLO 205) is reported as “Active”.

Work on `Oc1ccc2[nH]c(-c3ccccc3)nc2c1CN1CCC(N2CCCCC2)CC1` yielded an IC50 (SQ20B) of 21000 nM.

With `Oc1ccc2occ(-c3ccccc3)c2c1CN1CCC(N2CCCCC2)CC1` the IC50 (SQ20B) was 11000 nM.

In the case of `c1ccc(-c2cc3c(CN4CCC(N5CCCCC5)CC4)nccc3o2)cc1`, the IC50 (SQ20B) is reported as 18000 nM.

Work on `OCc1c(-c2ccccc2)oc2ccc(O)c(CN3CCC(N4CCCCC4)CC3)c12` yielded an IC50 (SQ20B) of 3400 nM.

`O=S(=O)(Nc1ccc2oc(-c3ccccc3)cc2c1CN1CCC(N2CCCCC2)CC1)C(F)(F)F` gave an IC50 (SQ20B) of 2100 nM.

Work on `CN(C)Cc1c(O)ccc2oc(-c3ccccc3)cc12` yielded an IC50 (SQ20B) of 32000 nM.

Molecule `Oc1ccc2c(ccn2Cc2ccccc2)c1CN1CCC(N2CCCCC2)CC1` has an IC50 (SQ20B) of 17000 nM.

For `COc1ccccc1-c1cc2c(CN3CCC(N4CCCCC4)CC3)c(O)ccc2o1`, the IC50 (SQ20B) was 1300 nM.

With `CO[C@H]1C[C@@H]2CC[C@@H](C)[C@@](O)(O2)C(=O)C(=O)N2CCCC[C@H]2C(=O)O[C@H]([C@H](C)C[C@@H]2CC[C@@H](OCCO)[C@H](OC)C2)CC(=O)[C@H](C)/C=C(\C)[C@@H](O)[C@@H](OC)C(=O)[C@H](C)C[C@H](C)/C=C/C=C/C=C/1C` [EVEROLIMUS] the inhibition (mTORC1 (Homo sapiens) [1]) was “Active”, the IC50 (SQ20B) was 7300 nM and the inhibition (mTORC1 (Homo sapiens) [2]) was “inactive”. The inhibition (mTORC1 (Homo sapiens) [3]) was “inactive”, the Activity (HOP-62) was “inactive” and the Activity (COLO 205) was “Active”. For the same molecule, the inhibition (mTORC1 (Homo sapiens) [4]) was “Active”, the inhibition (mTORC1 (Homo sapiens) [5]) was “Active” and the inhibition (mTORC1 (Homo sapiens) [6]) was “Active”.

`Oc1ccc2oc(-c3ccc4ccccc4c3)cc2c1CN1CCC(N2CCCCC2)CC1` gave an IC50 (SQ20B) of 2800 nM.

`COc1cccc2cc(-c3nc([C@H]4CC[C@H](C(=O)O)CC4)n4ncnc(N)c34)[nH]c12` was tested, and the Activity (HOP-62) was “Active” and the Activity (COLO 205) was “Active”.

For `Oc1ccc2oc(-c3cccc4ccccc34)cc2c1CN1CCC(N2CCCCC2)CC1`, the IC50 (SQ20B) was 860 nM.

In the case of `COc1cccc(-c2cc3c(CN4CCC(N5CCCCC5)CC4)c(O)ccc3o2)c1`, the IC50 (SQ20B) is reported as 2000 nM.

With `COc1ccc2oc(-c3ccccc3OCc3ccccc3)cc2c1CN1CCC(N(C)C)CC1` the inhibition (mTORC1 (Homo sapiens) [1]) was “Active”, the IC50 (SQ20B) was 460 nM and the Activity (HOP-62) was “Active”. The Activity (COLO 205) was “Active”, the inhibition (mTORC1 (Homo sapiens) [4]) was “Active” and the inhibition (mTORC1 (Homo sapiens) [5]) was “Active”. The inhibition (mTORC1 (Homo sapiens) [6]) was “Active”.

`Oc1ccc2cc(-c3ccccc3)oc2c1CN1CCC(N2CCCCC2)CC1` showed an IC50 (SQ20B) of 11000 nM.

With `CO[C@H]1C[C@@H]2CC[C@@H](C)[C@@](O)(O2)C(=O)C(=O)N2CCCC[C@H]2C(=O)O[C@H]([C@H](C)C[C@@H]2CC[C@@H](O)[C@H](OC)C2)CC(=O)[C@H](C)/C=C(\C)[C@@H](O)[C@@H](OC)C(=O)[C@H](C)C[C@H](C)/C=C/C=C/C=C/1C` the inhibition (mTORC1 (Homo sapiens) [1]) was “Active”, the inhibition (mTORC1 (Homo sapiens) [4]) was “Active” and the inhibition (mTORC1 (Homo sapiens) [5]) was “Active”. For the same molecule, the inhibition (mTORC1 (Homo sapiens) [6]) was “Active”.

`Oc1ccc2oc(-c3ccccc3Cl)cc2c1CN1CCC(N2CCCCC2)CC1` was tested, and the IC50 (SQ20B) was 2600 nM.

`Cc1c(-c2ccccc2)oc2ccc(O)c(CN3CCC(N4CCCCC4)CC3)c12` was tested, and the IC50 (SQ20B) was 1200 nM.

Molecule `Oc1ccc2oc(-c3ccc(Cl)c(Cl)c3)cc2c1CN1CCC(N2CCCCC2)CC1` has an IC50 (SQ20B) of 2300 nM.

In the case of `CCOC(=O)c1c(-c2ccccc2)oc2ccc(O)c(CN3CCC(N4CCCCC4)CC3)c12`, the IC50 (SQ20B) is reported as 1500 nM.

With `Oc1ccc2oc(-c3ccc(Cl)cc3)cc2c1CN1CCC(N2CCCCC2)CC1` the IC50 (SQ20B) was 860 nM.

Work on `COc1ccc2oc(-c3ccccc3)cc2c1CN1CCC(N2CCCCC2)CC1` yielded an IC50 (SQ20B) of 2500 nM.
